In paper PMC2638642 (Toxicological Sciences, 2008):

Tests used:
[1] = Toxicokinetic; type: in vivo, BALB/c mice
Method in brief: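 Female BALB/c mice (12/group) got vancomycin iv or ip at 50, 200 or 400 mg/kg. Retro-orbital EDTA plasma came from three mice per time point, 0.083–24 h after doses 1 and 7. Plasma went through SPE with a tinidazole internal standard, eluted in acetonitrile:KH2PO4 pH 4, then gradient LC; calibration by 1/y-weighted regression of peak-area ratio. Noncompartmental analysis; F = (AUCip/AUCiv)×(Doseiv/Doseip).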

[2] = after iv administration in human; ref Palmer-Toy, 2000; Rybak, 2006; cited from earlier work
[3] = tested on: BALB/c mice; assay: Serum clinical chemistry, 7-day toxicity study; type: in vivo; details: for BUN change: 3 mice per group
Method in brief: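 Groups of six female BALB/c mice were dosed iv or ip with the test compound at 50, 200 or 400 mg/kg once daily for 7 days; controls got 0.9% saline by the same route. Retro-orbital blood was taken from three randomly selected mice per group on day 3 (before the third dose) and day 8 (before sacrifice). Serum BUN, ALP and GGT were measured by an outside veterinary laboratory.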

[4] = tested on: BALB/c mice; assay: Histopathology, 7-day toxicity study; type: in vivo
[5] = high-dose treatment, day 8, serum

## CN[C@H](CC(C)C)C(=O)N[C@H]1C(=O)N[C@@H](CC(N)=O)C(=O)N[C@H]2C(=O)N[C@H]3C(=O)N[C@H](C(=O)N[C@H](C(=O)O)c4cc(O)cc(O)c4-c4cc3ccc4O)[C@H](O)c3ccc(c(Cl)c3)Oc3cc2cc(c3O[C@@H]2O[C@H](CO)[C@@H](O)[C@H](O)[C@H]2O[C@H]2C[C@](C)(N)[C@H](O)[C@H](C)O2)Oc2ccc(cc2Cl)[C@H]1O [vancomycin]
[1]; BALB/c mice, 200 mg/kg
  AUC^0→∞ after iv relative to ip administration (iv higher): 1.7 fold
[1]; BALB/c mice, 200 mg/kg, after seven doses
  difference in Cmax value between iv and ip administration (iv higher): 3.4 fold
[1]; iv high-dose group (400 mg/kg), some animals
  clinical condition of animals in TK study: moribund or dead
[2]
  Cmax in human (also therapeutic range): 20000 to 50000 ng/mL
[3]; 50, 200, 400 mg/kg/day iv or ip x7
  CRE (serum creatinine) levels: not significantly affected
[3]; high-dose (400 mg/kg/day x7) ip, day 8, serum
  BUN change: trend toward increased BUN values
[3]; high-dose (400 mg/kg/day x7) iv, day 8, serum
  BUN change: statistically significant increase
[3]; [5]
  alkaline phosphatase (ALP): affected
  gamma-glutamyl transferase (GGT): affected
[4]; 400 mg/kg/day either iv or ip x7, day 8, H&E
  primary histopathological finding in kidneys: proximal tubular necrosis
[4]; 400 mg/kg/day iv or ip x7, day 8, H&E
  inflammatory cell infiltration into the affected renal tissue: minimal
[4]; iv-200 (200 mg/kg/day iv x7)
  signs of toxicity in clinical chemistry and histopathology assessments: did not exhibit signs of toxicity
